The results in this text go back to PubChem BioAssay.

Molecules are shown by their SMILES. The source made the active and inactive calls.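 Rule for the calls, unless noted: active = viability at or below 10% of carrier control in both of two separate runs; inconclusive = viability at or below 10% in only one of the two runs; inactive = the rest.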

The nature of experiment [1]: Her2 expression decrease, cell viability multiplex – SKBR3 breast tumor cells, AlphaScreen, ATP viability, primary screen (AID 461;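 active = Her2 level under about 52% in both replicate screens, with viability over 70% of control, limit read from the data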;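 for Her2 level: lower value means less Her2 protein in the cells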;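 for viability: percent of carrier control wells set as 100% viability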). To be noted: SKBR3 Her2 protein level, 18-24 h, measured here: SKBR3 viability, ATP luminescence, at 10 µM. For orientation: Bead proximity is the source of the signal in Alpha formats.
The target in experiment [2] is Receptor tyrosine-protein kinase erbB-2 (Homo sapiens) (UniProt P04626). The description is as above. The settings on record: 18-24 h, at 10 µM, stronger effect = lower value.
Experiment [3] in a line: reduced viability of SK-BR-3 breast cancer cells – cell-based, 24 h, human, pilot screen (AID 572).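 Note: compound exposure lasted between 18 and 24 h rather than exactly 24 h; 100% = carrier-treated control wells.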 To be noted: SK-BR-3 viability, CellTiter-Glo luminescence, at 10 µM, stronger effect = lower value.
The nature of experiment [4]: HUVEC growth inhibition – cell-based, human, primary screen (AID 575;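 active = viability at or below 30% in both replicate assays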;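 note: 100% = median of untreated cell wells with 0.1% DMSO on each plate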). To be noted: HUVEC proliferation, CellTiter-Glo luminescence, 72 h; at 10 µM; stronger effect = lower value. The method in brief:
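Test system: primary human umbilical vein endothelial cells. Quantity: 1250 cells/well. Compound: single 10 µM dose, 0.1% DMSO, from 5x medium stock. Timing: 72 h treatment at 37 °C. Detection: ATP-based CellTiter-Glo luminescent read. Benchmarks: vehicle and MePR control wells. Format: 384-well plates coated with collagen.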

Experiment [5] is described as follows: H69AR cell proliferation blockers – human, duplicate replicates, primary screen (AID 580;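 active = viability at or under a set limit in both replicates, limit being median viability minus 3 SD, cut at about 48% in these data, passing the limit was not always enough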;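 note: 100% = mean luminescence of untreated wells and 0% = no signal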). To be noted: H69AR lung tumor cells viability, ATP luminescence, 72 h; at 10 µM; stronger effect = lower value.
Experiment [6] is described as follows: MRP1 drug-resistance reversers in H69AR cells – cell-based, doxorubicin co-treatment, pilot screen (AID 601;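 active = viability loss from added drug above about 55%, and viability with drug at most 40%, in both replicates, limit read from the data, passing the limit was not always enough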). To be noted: CellTiter-Glo, 72 h, at 10 µM; for differential viability (reversal): stronger effect = higher value. For orientation: ATP-based viability assays read luminescence as a measure of living cells.
Experiment [7] in a line: yeast transport mutant growth inhibition pilot in 384-well plates, post-Golgi transport modulator project (AID 636; in the data active = inhibition above about 31%). The settings on record: absorbance 615 nm, about 18 h, stronger effect = higher value.
Experiment [8] is described as follows: growth suppression of yeast trafficking mutant, preliminary HTS, modulators of trafficking downstream of Golgi apparatus project, 1536-format plate, OD 615 nm (AID 637; in the data active = inhibition above about 30%). To be noted: yeast transport mutant growth, absorbance 615 nm, 18 h; stronger effect = higher value.
[9] abbreviates: H69AR cells + 2 uM doxorubicin, measured here: viability with 2 uM doxorubicin, stronger effect = lower value.
[10] abbreviates: H69AR cells, compound alone cytotoxicity.

Sequence of Receptor tyrosine-protein kinase erbB-2 (Homo sapiens) (P04626 whole entry, looked up): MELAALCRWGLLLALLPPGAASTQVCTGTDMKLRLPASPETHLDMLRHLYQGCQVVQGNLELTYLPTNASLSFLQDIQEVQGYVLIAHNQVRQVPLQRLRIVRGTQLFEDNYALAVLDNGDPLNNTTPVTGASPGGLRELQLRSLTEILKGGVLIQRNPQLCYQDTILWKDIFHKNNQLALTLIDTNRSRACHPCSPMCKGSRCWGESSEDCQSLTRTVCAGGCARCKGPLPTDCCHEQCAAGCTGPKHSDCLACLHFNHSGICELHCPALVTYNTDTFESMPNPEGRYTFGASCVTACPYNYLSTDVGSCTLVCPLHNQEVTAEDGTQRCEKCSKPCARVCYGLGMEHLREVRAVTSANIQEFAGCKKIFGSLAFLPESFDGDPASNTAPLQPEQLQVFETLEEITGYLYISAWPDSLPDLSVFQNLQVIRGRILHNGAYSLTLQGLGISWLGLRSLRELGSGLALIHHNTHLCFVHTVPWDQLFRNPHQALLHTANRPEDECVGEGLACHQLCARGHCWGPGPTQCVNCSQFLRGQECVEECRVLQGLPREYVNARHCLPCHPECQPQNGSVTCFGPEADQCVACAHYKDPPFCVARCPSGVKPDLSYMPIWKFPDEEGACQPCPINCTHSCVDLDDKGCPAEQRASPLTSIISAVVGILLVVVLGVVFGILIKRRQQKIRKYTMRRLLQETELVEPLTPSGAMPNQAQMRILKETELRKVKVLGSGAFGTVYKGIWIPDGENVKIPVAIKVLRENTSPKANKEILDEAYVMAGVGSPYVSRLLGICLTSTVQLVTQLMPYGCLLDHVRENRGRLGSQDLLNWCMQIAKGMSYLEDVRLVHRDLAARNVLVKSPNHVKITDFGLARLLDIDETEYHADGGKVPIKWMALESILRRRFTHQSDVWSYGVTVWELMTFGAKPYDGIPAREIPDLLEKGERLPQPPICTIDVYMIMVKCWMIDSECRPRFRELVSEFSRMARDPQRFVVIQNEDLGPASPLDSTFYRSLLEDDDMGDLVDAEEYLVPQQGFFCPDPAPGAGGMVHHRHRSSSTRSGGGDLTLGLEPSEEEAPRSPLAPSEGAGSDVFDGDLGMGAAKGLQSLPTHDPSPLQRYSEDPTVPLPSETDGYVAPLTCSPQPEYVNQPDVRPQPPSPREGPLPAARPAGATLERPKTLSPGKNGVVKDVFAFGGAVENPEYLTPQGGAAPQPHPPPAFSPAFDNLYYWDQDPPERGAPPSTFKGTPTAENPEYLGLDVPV

For the compound `Cn1c(=O)c2c([nH]c(=O)n2C)n(C)c1=O`, the viability (as a rule, a read-out of living cells in per cent, often relative to untreated cells) in experiment [1] was 104%; in experiment [3], 104% (inactive); in experiment [4] it was 88.7% (inactive); in experiment [5] it was 90.2% (inactive); in experiment [6] (setting [9]), 95.3%; in experiment [6] (setting [10]) it was 90.2%. In experiment [2], the Her2 level was 84.5% (inactive). In addition, in experiment [6] (H69AR cells + 2 uM doxorubicin), the differential viability (reversal) is -5.03% (inactive). The results for the inhibition in experiment [7] and in experiment [8] were -2.21% (inactive) and 7.21% (inactive), respectively.

For `COc1ccc(-c2nnc(SCC(=O)N3CCCCC3)o2)cc1OC`, the viability in experiment [1] was 104%; in experiment [3] it was 104% (inactive); in experiment [4], 88.7% (inactive); in experiment [5] it was 97.5% (inactive); in experiment [6] (setting [9]), 92.1%; in experiment [6] (setting [10]) it was 97.5%. The Her2 level in experiment [2] was 104% (inactive). For the same compound, the differential viability (reversal) in experiment [6] (H69AR cells + 2 uM doxorubicin) is 5.33% (inactive). The inhibition – broadly, the relative decrease from the control value, in per cent – was -2.93% (inactive) in experiment [7] and -5.9% (inactive) in experiment [8].

`COC(=O)c1ccc(NC(=O)C2CC(=O)N(c3cc(C)ccc3C)C2)cc1` (stereo not given): the viability in experiment [1] is 97%; in experiment [3] it was 97% (inactive); in experiment [4] it was 96.3% (inactive); in experiment [5], 89.8% (inactive); in experiment [6] (setting [9]), 86.2%; in experiment [6] (setting [10]) it was 89.8%. Besides, the Her2 level in experiment [2] was 99.5% (inactive). For the same compound, the differential viability (reversal) in experiment [6] (H69AR cells + 2 uM doxorubicin) is 3.6% (inactive). The inhibition in experiment [7] is -1.76% (inactive); in experiment [8], 13.7% (inactive).

In the case of `COc1ccc(C2CC(=O)c3cnc(NC(=O)c4ccccc4OC)nc3C2)c(OC)c1` (stereo not given), the viability in experiment [1] is 97.5%; in experiment [3], 97.5% (inactive); in experiment [4], 75.1% (inactive); in experiment [5] it was 87% (inactive); in experiment [6] (setting [9]), 92.7%; in experiment [6] (setting [10]) it was 87%. In addition, the Her2 level in experiment [2] is 49% (active). Also, in experiment [6] (H69AR cells + 2 uM doxorubicin), the differential viability (reversal) was -5.78% (inactive). The results for the inhibition in experiment [7] and in experiment [8] were -5.07% (inactive) and 1.15% (inactive), respectively.

Consider `Cc1cccc(-c2cc3nc(C)cc(NCCCN(C)C)n3n2)c1`, for which the viability in experiment [1] was 91.5%; in experiment [3], 91.5% (inactive); in experiment [4] it was 57.5% (inactive); in experiment [5], 82.8% (inactive); in experiment [6] (setting [9]), 75.8%; in experiment [6] (setting [10]), 82.8%. Further, the Her2 level in experiment [2] is 87.5% (inactive). Besides, the differential viability (reversal) in experiment [6] (H69AR cells + 2 uM doxorubicin) was 6.94% (inactive). For the same compound, the inhibition in experiment [7] was -6.93% (inactive); in experiment [8], 1.97% (inactive).

With `Cc1cc(Br)ccc1NC(=O)CCN1C(=O)c2ccncc2C1=O`, the viability in experiment [1] is 104%; in experiment [3], 104% (inactive); in experiment [4], 86.1% (inactive); in experiment [5] it was 95.6% (inactive); in experiment [6] (setting [9]), 91.7%; in experiment [6] (setting [10]), 95.6%. Further, the Her2 level in experiment [2] is 113% (inactive). For the same compound, the differential viability (reversal) in experiment [6] (H69AR cells + 2 uM doxorubicin) was 3.85% (inactive). Besides, the figures for the inhibition in experiment [7] and in experiment [8] were -3.78% (inactive) and -9.18% (inactive), respectively.

`CC(C)(C)n1ncc2c(=O)n(CC(=O)NCCc3ccccc3)cnc21`: the viability is 88% in experiment [1]; 88% (inactive) in experiment [3]; 107% (inactive) in experiment [4]; 90.9% (inactive) in experiment [5]; 95.8% in experiment [6] (setting [9]); 90.9% in experiment [6] (setting [10]). The Her2 level in experiment [2] was 108% (inactive). Also, the differential viability (reversal) in experiment [6] (H69AR cells + 2 uM doxorubicin) was -4.92% (inactive). Moreover, the inhibition was 0.92% (inactive) in experiment [7] and -6.13% (inactive) in experiment [8].

With `O=C(CN1CCCCCC1)OCCN=C1NS(=O)(=O)c2ccccc21`, the viability in experiment [1] was 108%; in experiment [3], 108% (inactive); in experiment [4] it was 88.1% (inactive); in experiment [5], 113% (inactive); in experiment [6] (setting [9]), 89.8%; in experiment [6] (setting [10]), 113%. The Her2 level in experiment [2] was 96.5% (inactive). Besides, the differential viability (reversal) in experiment [6] (H69AR cells + 2 uM doxorubicin) is 22.9% (inactive). Further, the inhibition in experiment [7] is -2.21% (inactive); in experiment [8] it was -6.51% (inactive).

Consider `Cc1ccc(N2CCN(C(=O)c3ccccc3Br)CC2)c(C)c1`, for which the viability in experiment [1] was 110%; in experiment [3], 110% (inactive); in experiment [4] it was 93% (inactive); in experiment [5], 89.2% (inactive); in experiment [6] (setting [9]), 78.6%; in experiment [6] (setting [10]) it was 89.2%. In addition, the Her2 level in experiment [2] is 72% (inactive). Also, the differential viability (reversal) in experiment [6] (H69AR cells + 2 uM doxorubicin) is 10.5% (inactive). In addition, the inhibition in experiment [7] was -5.6% (inactive); in experiment [8] it was 0.16% (inactive).

Regarding `CCc1ccc(NC(=O)C2CC(=O)N(C(C)C)C2)cc1` (stereo not given), the viability in experiment [1] was 111%; in experiment [3], 111% (inactive); in experiment [4], 100% (inactive); in experiment [5], 90.8% (inactive); in experiment [6] (setting [9]), 94.6%; in experiment [6] (setting [10]) it was 90.8%. Besides, in experiment [2], the Her2 level was 104% (inactive). Also, the differential viability (reversal) in experiment [6] (H69AR cells + 2 uM doxorubicin) was -3.8% (inactive). In addition, the figures for the inhibition in experiment [7] and in experiment [8] were -4.13% (inactive) and -2.46% (inactive), respectively.

As for `COc1ccc2nc(N3CCC(C)CC3)c(C#N)cc2c1`, the viability in experiment [1] is 108%; in experiment [3] it was 108% (inactive); in experiment [4], 86.6% (inactive); in experiment [5], 26.8% (active); in experiment [6] (setting [9]) it was 23%; in experiment [6] (setting [10]) it was 26.8%. In addition, the Her2 level in experiment [2] is 101% (inactive). For the same compound, the differential viability (reversal) in experiment [6] (H69AR cells + 2 uM doxorubicin) was 3.77% (inactive). The inhibition was -5.33% (inactive) in experiment [7] and 2.62% (inactive) in experiment [8].

Turning to `CCOC(=O)c1ccccc1NC(=O)c1ccc(NS(C)(=O)=O)cc1`, the viability in experiment [1] was 93.5%; in experiment [3], 93.5% (inactive); in experiment [4] it was 97% (inactive); in experiment [5], 80.7% (inactive); in experiment [6] (setting [9]), 82.7%; in experiment [6] (setting [10]) it was 80.7%. Besides, the Her2 level in experiment [2] was 83.5% (inactive). Moreover, the differential viability (reversal) in experiment [6] (H69AR cells + 2 uM doxorubicin) was -1.98% (inactive). The results for the inhibition in experiment [7] and in experiment [8] were -4.53% (inactive) and -3.81% (inactive), respectively.

For `CC(C)OC(=O)CSc1nnc(-c2ccc(C(C)(C)C)cc2)n1N`, the viability is 93% in experiment [1]; 93% (inactive) in experiment [3]; 86.7% (inactive) in experiment [4]; 88.4% (inactive) in experiment [5]; 82.8% in experiment [6] (setting [9]); 88.4% in experiment [6] (setting [10]). For the same compound, the Her2 level in experiment [2] was 108% (inactive). For the same compound, in experiment [6] (H69AR cells + 2 uM doxorubicin), the differential viability (reversal) was 5.61% (inactive). The inhibition in experiment [7] is -2.6% (inactive); in experiment [8], -12.7% (inactive).

As to `COC(=O)c1cc(NC(=O)C2COc3ccccc3O2)cc(C(=O)OC)c1` (stereo not given), the viability is 106% in experiment [1]; 106% (inactive) in experiment [3]; 91.1% (inactive) in experiment [4]; 84.2% (inactive) in experiment [5]; 74% in experiment [6] (setting [9]); 84.2% in experiment [6] (setting [10]). Further, in experiment [2], the Her2 level is 86% (inactive). In experiment [6] (H69AR cells + 2 uM doxorubicin), the differential viability (reversal) is 10.2% (inactive). For the same compound, the inhibition is -5.6% (inactive) in experiment [7] and 0.32% (inactive) in experiment [8].
